Source: PubChem BioAssay
PDI turbidity = inhibitors of human PDI, primary screen, biochemical, turbidity, single point, plate reader; PDI insulin aggregation turbidity, A650, 90 min; inhibition, % at 10 µM; actives 0.052% (n = 350,000); AID 588391, 2011;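 active = mean inhibition across replicates of 30% or more, whatever share of single replicates reach that level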
PvdQ inh = P. aeruginosa PvdQ acylase inhibitors, primary screen, biochemical, fluorescence, plate reader and imaging, single point; purified PvdQ acylase; inhibition, % at 10 µM; AID 488965, 2010; actives 0.063% (n = 340,000); in the data active = inhibition above about 30%, passing the limit was not always enough;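 note: 0% = vehicle neutral wells and 100% = reference inhibitor wells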
Ecoli rRNA inh = reduced GFP signal of wild-type E. coli, primary screen, bacterial rRNA inhibitor project, GFP/RFP fluorescence, OD600, single point | GFP signal change (wild-type ribosome), % (test concentration not listed) | actives 1.6% (n = 350,000) | AID 720706, 2013 | E. coli WT GFP vs humanized-ribosome RFP mutants, 24 h; stronger effect = lower value; DMSO median 0, no signal -100;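 active = significant combined selectivity score with lowered wild-type GFP, culture density cut under 30%, mutant RFP and density less affected; inactive = any of these conditions unmet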
Env fusion inh = inhibitors of HIV-1 Env-driven cell-cell fusion, primary screen, HeLa-JRFL effector, CEM21 target cells, luciferase | inhibition, % at 12.3 µM | actives 1.1% (n = 360,000);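 active = mean replicate inhibition score of at least 50 and every replicate individually at or above 50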;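 note: 0% = plate neutral controls and 100% = maraviroc near 300 nM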
FN deposit inh = inhibitors of fibronectin matrix deposition, primary screen, AH1F cells, Alexa488-fibronectin fluorescence, plate reader | AH1F fibroblasts, overnight | inhibition, % at 12.6 µM | actives 0.086% (n = 350,000) | AID 743247, 2014;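 active = mean inhibition across replicates of 30% or more, regardless of how many single replicates reach that level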;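 note: positive control wells lacked labelled fibronectin entirely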
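Test system: AH1F fibroblast monolayer depositing Alexa488-labelled fibronectin into matrix. Input: 10000 cells per well. Technique: fluorescence, ex 485 nm, em 525 nm. Buffer or medium: DMEM plus 2% serum, read in PBS. Timing: 1 h cell adhesion before compound, then overnight fibronectin incubation. Compound: single dose, pinned. Read-out basis: inhibition from reduced deposited-fibronectin fluorescence.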
ERp5 block = inhibitors of ERp5-driven insulin aggregation, primary screen, biochemical, turbidity, absorbance 650 nm, single point; Protein disulfide-isomerase A6 (Homo sapiens), Q15084; 90 min; inhibition, % at 9.99 µM; actives 0.05% (n = 350,000); AID 651711, 2012;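 active = mean replicate inhibition above about 25%, with every replicate also reaching it, limit read from the data, passing the limit was not always enough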
Target sequence (Q15084 whole entry, looked up): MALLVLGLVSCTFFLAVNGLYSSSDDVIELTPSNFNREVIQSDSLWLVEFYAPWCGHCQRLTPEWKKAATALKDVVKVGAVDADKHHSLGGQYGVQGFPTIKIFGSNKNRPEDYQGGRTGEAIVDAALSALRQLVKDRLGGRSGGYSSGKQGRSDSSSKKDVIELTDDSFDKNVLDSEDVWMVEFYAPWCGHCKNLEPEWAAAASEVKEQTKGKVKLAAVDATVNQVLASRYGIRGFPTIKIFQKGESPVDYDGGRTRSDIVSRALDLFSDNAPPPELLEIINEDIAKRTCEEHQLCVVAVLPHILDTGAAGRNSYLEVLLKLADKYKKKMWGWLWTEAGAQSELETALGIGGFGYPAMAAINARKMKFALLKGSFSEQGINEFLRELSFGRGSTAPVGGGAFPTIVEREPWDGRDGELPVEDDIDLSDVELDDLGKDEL
Numbers without * were called inactive; i = inactive; . = no result shown; [ ] = remark or other dose. Hits are enriched below; roughly 2.2% of the tested compounds scored in any of these assays.

SMILES | PDI turbidity | PvdQ inh | Ecoli rRNA inh | Env fusion inh | FN deposit inh | ERp5 block
CCN(CC)S(=O)(=O)c1cccc(C(=O)Nc2cc(C)cc(C)c2)c1 | 6.6 | 6.2 | . | -26.2 | 10.8 | .
Cc1noc(C)c1S(=O)(=O)N(C)C[C@H]1Oc2ccc(NC(=O)CCCCCC(=O)Nc3ccccc3N)cc2CC(=O)N([C@@H](C)CO)C[C@H]1C | . | . | 0.9 | . | -9.5 | -4.7
COc1cc(C2(c3ccc(O)c(OC)c3)C(=O)N(C)c3ccc(Br)cc32)ccc1O | 3.1 | -5.6 | -42.6 | 3.4 | 1.0 | 3.0
COc1cc(NC(=O)Nc2ccc(Cl)c(Cl)c2)c(C(=O)O)cc1OC | -7.6 | -9.6 | -40.4* | 0.9 | -7.4 | 2.9
Cc1nonc1C(=O)N/N=C/c1ccncc1 | 6.4 | -4.6 | 5.2 | -7.2 | -1.2 | -4.6
C[C@H]1CCCCO[C@H](CN(C)C(=O)NC2CCCCC2)[C@@H](C)CN([C@@H](C)CO)C(=O)c2cc(NC(=O)Nc3ccccc3)ccc2O1 | . | . | -1.3 | 56.1*[16.7 µM] | 12.7 | 8.8
CC[C@H](C)[C@H](NC(N)=O)C(=O)Nc1ccc(S(=O)(=O)NC(C)C)cc1 | -2.0 | -9.4 | -22.4* | 10.1 | 2.3 | -4.9
Cc1noc(C)c1NC(=O)Nc1ccc2c(c1)CC(=O)N([C@H](C)CO)C[C@H](C)[C@H](CN(C)S(C)(=O)=O)O2 | . | . | 2.9 | -2.9[16.7 µM] | . | .
CNC[C@@H]1OCCCC[C@@H](C)Oc2ccc(NC(=O)Cc3ccccc3)cc2C(=O)N([C@@H](C)CO)C[C@H]1C | . | . | 7.2 | -14.9[16.7 µM] | . | -2.4
CCNC(=O)C[C@H]1CC[C@@H]2[C@@H](COc3ccc(NC(=O)Nc4cccc(OC)c4)cc3C(=O)N2C)O1 | . | . | -3.9 | 58.5*[16.7 µM] | 4.7 | .
CC(=O)Nc1ccc(NC(=O)c2ccc(C3SCC(=O)N3CCc3ccccc3)cc2)cc1 (stereo unspecified) | 0.0 | -2.0 | . | 14.2 | -5.2 | .
COc1ccc(-c2nc(CCl)cs2)cc1 | -2.1 | -3.5 | 6.6 | -24.5 | 1.2 | 1.6
CCCN1C(=O)c2ccccc2NC1c1ccc(Cl)c(Cl)c1 (stereo unspecified) | -5.5 | 5.8 | -50.0 | 32.4 | . | -0.9
C[C@@H]1CN([C@H](C)CO)C(=O)Cc2cc(NC(=O)C3CCCCC3)ccc2O[C@H]1CN(C)C(=O)Nc1ccc(F)cc1 | . | . | 0.4 | -4.9[16.7 µM] | -14.2 | 5.1
CC(=O)Nc1ccc(Nc2nc(C)c([N+](=O)[O-])c(Nc3ccccc3)n2)cc1 | 12.9 | -5.9 | . | 14.1 | 2.2 | .
CCOC(=O)N(C)c1c(CC)nc2c(OCc3cc(Cl)cc(Cl)c3)cccn12 | -0.7 | . | -60.0 | 56.0* | 9.9 | 2.9
Cc1ccc(OCC(O)CNC(C)c2ccccc2)cc1C (stereo unspecified) | -0.9 | 0.6 | -3.1 | 59.6* | -5.7 | 3.4
CCCC(=O)Nc1ccc2c(c1)C(=O)N(C)C[C@@H](OC)[C@@H](C)CN(CC1CCCC1)[C@H](C)CO2 | . | . | -2.4 | 0.0[16.7 µM] | -13.8 | 2.2
CC(C)NC(=O)N[C@@H]1C=C[C@H](CC(=O)NCCCN(C)C)O[C@@H]1CO | . | . | -1.5 | -10.1[16.7 µM] | 0.4 | 0.6
Cc1ccc(CSc2nnc3c(n2)OC2(Nc4ccccc4-3)C(=O)Nc3ccc(F)cc32)cc1 (stereo unspecified) | 6.3 | -9.9 | -14.8 | . | . | -4.6
C[C@H](CO)N1C[C@H](C)[C@@H](CN(C)C(=O)Nc2ccc(C(F)(F)F)cc2)OCc2cnnn2CCCC1=O | . | . | -13.1 | . | 6.2 | -1.8
Cc1ccc(S(=O)(=O)N(C)C[C@H]2Oc3ccc(NC(=O)C4CCCCC4)cc3CC(=O)N([C@H](C)CO)C[C@@H]2C)cc1 | . | . | -1.4 | 41.0[16.7 µM] | . | -0.9
Cc1ccc(-c2nc3c(Br)cc(C)cn3c2Cc2cccc(Cl)c2)cc1 | . | . | -5.6 | 25.2 | 1.2 | -6.9
O=C(CC1CC1)N[C@H]1CC[C@@H](CCNS(=O)(=O)c2ccc(F)cc2)O[C@@H]1CO | . | . | -0.9 | 3.8[16.7 µM] | -2.8 | 2.0
COc1ccc(CN(C)C(=O)C23CC4CC(CC(Cl)(C4)C2)C3)c(OC)c1OC | 0.9 | -11.6 | -28.9* | -0.4 | -15.7 | 0.6
SMILES | PDI turbidity | PvdQ inh | Ecoli rRNA inh | Env fusion inh | FN deposit inh | ERp5 block
CCOCCCn1c(SCC(=O)NCc2ccco2)nc2c(sc3ccccc32)c1=O | -5.6 | -15.7 | 4.3 | 56.3* | 4.8 | -1.2
COc1cccc2c1C(=O)c1c(O)c3c(c(O)c1C2=O)CC(O)(C(C)=O)CC3OC1CC(N(C)C)C(O)C(C)O1 (stereo unspecified) | -3.0 | -7.1 | 19.8 | 57.9* | 15.3 | -0.7
Cc1ccc(-c2noc(CSc3nnc(-c4ccncc4)n3-c3ccc(C)cc3)n2)cc1 | 4.7 | -12.1 | . | 47.8 | 5.3 | .
O=C(O)CCC(NC(=O)c1ccc(Cl)cc1)C(=O)O (stereo unspecified) | -0.7 | -8.8 | 9.7 | 11.6 | 10.1 | 1.0
Cc1ccc(S(=O)(=O)N(C)C[C@@H]2Oc3ccc(NC(=O)C4CCCCC4)cc3CC(=O)N([C@@H](C)CO)C[C@@H]2C)cc1 | . | . | -0.5 | 78.9*[16.7 µM] | . | -2.5
COC(=O)c1c(NC(=O)CN2CCC3(O)CCCCC3C2c2ccc(OC)cc2OC)sc(C)c1C (stereo unspecified) | -10.8 | -7.8 | . | 66.1* | 5.2 | -5.9
Brc1ccc(CSc2nnc(-c3ccco3)o2)cc1 | -1.8 | -0.4 | -22.0* | -8.7 | . | -7.1
O=C(Nc1ccc(Br)cn1)c1cccc(S(=O)(=O)N2CCCC2)c1 | -4.4 | -6.1 | -12.7 | 56.5* | . | -6.5
CCCN1C[C@H](C)[C@@H](OC)CN(C)C(=O)c2cc(NC(=O)c3cnccn3)ccc2OC[C@@H]1C | . | . | 1.0 | 9.6[16.7 µM] | 15.5 | 1.1
COC(=O)CC1(C(=O)OC)Oc2ccc(Br)cc2C(=O)N1c1ccc(Br)cc1Cl (stereo unspecified) | -2.7 | -5.9 | -9.4 | 9.8 | -3.3 | -2.2
O=C(NC(c1ccc(F)cc1)c1ccc2ccccc2n1)C1CCN(Cc2cccc(C(F)(F)F)c2)CC1 (stereo unspecified) | -0.9 | . | -13.4 | 74.6* | . | 0.7
CCOc1ccc(-c2c(=O)n(O)c3ccccc3[n+]2[O-])cc1 | 1.9 | 5.6 | -20.1* | -27.9 | 1.0 | 9.0
CC(C(=O)NC(C)(C)C)n1c(C(c2ccccc2)c2ccccc2)nc2ccccc21 (stereo unspecified) | . | . | -11.8 | 87.0* | -3.8 | -1.7
CCS(=O)(=O)Nc1ccc2c(c1)C(=O)N(C)C[C@H](OC)[C@@H](C)CN(C(=O)C1CCC1)[C@H](C)CO2 | . | . | 1.8 | 61.0*[16.7 µM] | . | 1.4
COc1ccc(OC)c(-c2csc(NC(=O)COC(=O)C3(C)CC3(Cl)Cl)n2)c1 (stereo unspecified) | -14.3 | -5.3 | -20.6* | -10.6 | 2.4 | 2.2
O=C(Nc1ccc(C(=O)N2CCCC2)cc1)C1CCCC1 | -0.4 | -5.7 | 21.9 | -9.8 | 1.9 | -1.3
